Tests used:
[1] = Toxicity in Galleria mellonella wax moth larve assessed as mortality at 2 mg/kg cotreated with 2 mg/kg meropenem relative to control; type: organism-based; conditions: in vivo, read-out: Activity
Method in brief: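 G. mellonella larvae (250–300 mg, n=10) infected in the hemocoel at the last left proleg with E. cloacae EL10 at 2.5 × 10^5 CFU/larva in PBS. Treatment was injected at the next left proleg 1 h from inoculation: vehicle, single agents at 10 mg/kg, or combinations at 2+2 or 10+10 mg/kg. Larvae were held at 37 °C and scored every 12 h for 48 h (no response to stimuli = dead). Log-rank test. Three independent experiments.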

HeLa [2] = assay: Cytotoxicity against human HeLa cells assessed as increase in cell viability at 0.13 to 2 mg/ml measured after 48 hrs by MTT assay relative to control; type: cell-based; conditions: dose 0.13-2 mg/ml
Method in brief: (§1)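 MTT assay. HeLa or L929 cells were seeded at 1×10^4/well in DMEM with 10% FBS and grown 12 h at 37 °C. They were exposed to 0.13–2 mg/mL compound (DMSO stock) for 48 h, then given 0.5 mg/mL MTT for 3 h at 37 °C. Formazan was dissolved in DMSO and read at 490 nm. Survival % was blank-corrected against the 0.5% DMSO medium control.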

HeLa [3] = assay: Cytotoxicity against human HeLa cells assessed as increase in cell viability at 2 mg/ml measured after 48 hrs by MTT assay; type: cell-based; method in brief: as §1
HeLa [4] = assay: Cytotoxicity against human HeLa cells assessed as effect on morphological changes at 0.13 to 2 mg/ml by microscopic analysis; type: cell-based; conditions: dose 0.13-2 mg/ml
Method in brief: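 HeLa and L929 cells were examined by microscopy for morphological change after incubation with compound at the MTT-assay concentrations.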

[5] = Covalent inhibition of Escherichia coli NDM-1 using nitrocefin as substrate

CC(C)(C)OC(=O)NCCn1[se]c2ccccc2c1=O
mortality [1]: 100%
Activity (HeLa [2]): 70%
Activity (HeLa [3]): Non-Toxic
Activity (HeLa [4]): Non-Toxic

O=c1c2ccccc2[se]n1-c1ccccc1 [EBSELEN]
Ki [5]: 380 nM
